Measurements from ChEMBL document CHEMBL5107946, “SF5- and SCF3-substituted tetrahydroquinoline compounds as potent bactericidal agents against multidrug-resistant persister Gram-positive bacteria” (RSC Med Chem, 2021).
≈ marks a conversion by molar mass, not a printed value. Calls of active or inactive are those of the source.

Assays:
Staphylococcus aureus [1] = test: Antibacterial activity against Staphylococcus aureus ATCC 25923 assessed as bacterial growth inhibition at 16 ug/ml incubated for 18 to 20 hrs by CLSI based broth microdilution assay; format: functional, organism-based; settings: dose 16.0 µg/ml, time 18-20 hrs
Procedure, shortened: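 Single-concentration screen at 16 μg mL−1 final. Overnight TSB culture was diluted 1:1000 in cation-adjusted MHB and grown to early exponential phase. 1 mL of culture was added to compound in glass tubes and incubated overnight at 37 °C. OD600 was read and normalized to the DMSO control after subtracting medium-only OD.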

Staphylococcus aureus [2] = test: Antibacterial activity against methicillin-resistant Staphylococcus aureus ST239 (ARLG 1663) assessed as bacterial growth inhibition incubated for 18 to 20 hrs by CLSI based broth microdilution assay; format: functional; settings: time 18-20 hrs
Procedure, shortened: (§1)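 CLSI broth microdilution; compounds and control antibiotics made up at 10 mg mL−1 in DMSO (stock), serially diluted 1:2 across the plate. Inoculum adjusted to 0.5 McFarland, then diluted 1:100 into wells. Plates incubated static at 37 °C for 18–20 h before MIC read.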

Staphylococcus aureus [3] = test: Antibacterial activity against methicillin-resistant Staphylococcus aureus ST239 (ARLG 1665) assessed as bacterial growth inhibition incubated for 18 to 20 hrs by CLSI based broth microdilution assay; format: functional; settings: time 18-20 hrs; procedure, shortened: as §1
Staphylococcus aureus [4] = test: Antibacterial activity against methicillin-resistant Staphylococcus aureus ST239 (ARLG 1644) assessed as bacterial growth inhibition incubated for 18 to 20 hrs by CLSI based broth microdilution assay; format: functional; settings: time 18-20 hrs; procedure, shortened: as §1
Staphylococcus aureus [5] = test: Antibacterial activity against methicillin-resistant Staphylococcus aureus ST1312 (ARLG 1649) assessed as bacterial growth inhibition incubated for 18 to 20 hrs by CLSI based broth microdilution assay; format: functional; settings: time 18-20 hrs; procedure, shortened: as §1
Staphylococcus aureus [6] = test: Bactericidal activity against methicillin-resistant Staphylococcus aureus ATCC 33592 assessed as reduction in colony forming unit incubated for 20 hrs; format: functional
Procedure, shortened: (§2)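 Follows the broth microdilution MIC plate. 4 μL taken from each well without growth, spotted in duplicate on tryptic soy agar and incubated static at 37 °C for 20 h. MBC taken as the concentration giving 99.9% reduction in CFU.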

Listeria monocytogenes = test: Antibacterial activity against Listeria monocytogenes ATCC 19115 assessed as bacterial growth inhibition incubated for 18 to 20 hrs by CLSI based broth microdilution assay; format: functional; settings: time 18-20 hrs
Procedure, shortened: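 MIC by CLSI broth microdilution. Compounds were made as 10 mg mL−1 DMSO stocks and serially diluted 1:2. Inoculum was set to 0.5 McFarland and diluted 1:100 into the wells. Plates were incubated static at 37 °C for 18–20 h before reading the MIC.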

Enterococcus faecium [7] = test: Bactericidal activity against vancomycin-resistant Enterococcus faecium ATCC 700221 assessed as reduction in colony forming unit incubated for 20 hrs; settings: ATCC 700221, 20 h
Staphylococcus aureus [8] = test: Bactericidal activity against Staphylococcus aureus ATCC 25923 assessed as reduction in colony forming unit incubated for 20 hrs; format: functional; procedure, shortened: as §2
Enterococcus faecalis [9] = test: Bactericidal activity against vancomycin-resistant Enterococcus faecalis ATCC 51575 assessed as reduction in colony forming unit incubated for 20 hrs; format: functional; procedure, shortened: as §2
Staphylococcus aureus [10] = test: Bactericidal activity against methicillin-resistant Staphylococcus aureus USA300 assessed as reduction in colony forming unit incubated for 20 hrs; format: functional; procedure, shortened: as §2
Enterococcus faecalis [11] = test: Bactericidal activity against Enterococcus faecalis ATCC 29212 assessed as reduction in colony forming unit incubated for 20 hrs; format: functional; procedure, shortened: as §2
Staphylococcus aureus [12] = test: Antibacterial activity against methicillin-resistant Staphylococcus aureus ATCC 33592 assessed as fold increase in MIC incubated for 30 days by resistance development based broth microdilution assay; format: functional; settings: time 30 day
Procedure, shortened: (§3)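 Multi-step resistance selection over 30 days. MIC determined first. Each day, 5 μL from the turbid well just below the MIC was diluted 1:1000 in CA-MHB and used as inoculum for the next broth microdilution MIC. Resistance defined as a rise of more than four-fold over the starting MIC.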

Staphylococcus aureus [13] = test: Antibacterial activity against Staphylococcus aureus ATCC 25923 assessed as bacterial growth inhibition incubated for 18 to 20 hrs by CLSI based broth microdilution assay; format: functional; settings: time 18-20 hrs; procedure, shortened: as §1
Cell membrane [14] = test: Induction of cell membrane permeability in Staphylococcus aureus ATCC 25923 at 4 ug/ml by DiOC2 dye based flow cytometry assay; settings: dose 4.0 µg/ml
Procedure, shortened: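 Flow cytometry on S. aureus ATCC 25923 grown in TSB to exponential phase (OD600 0.2–0.3), then treated. Cells were washed twice in PBS and resuspended in buffer. To-PRO 3 iodide (red) and DiOC2 (green) were added and samples analysed immediately. The red/green ratio was used as the permeabilization readout, with bithionol 4 μg mL−1 as positive control.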

Cell membrane [15] = test: Induction of cell membrane disruption in persister Staphylococcus aureus ATCC 25923 at 32 ug/ml incubated for 6 hrs by scanning electron microscopy; settings: dose 32.0 µg/ml
Enterococcus faecalis [16] = test: Antibacterial activity against Enterococcus faecalis ATCC 29212 assessed as bacterial growth inhibition incubated for 18 to 20 hrs by CLSI based broth microdilution assay; format: functional; settings: time 18-20 hrs; procedure, shortened: as §1
Enterococcus faecium [17] = test: Antibacterial activity against vancomycin-resistant Enterococcus faecium ATCC 700221 assessed as bacterial growth inhibition incubated for 18 to 20 hrs by CLSI based broth microdilution assay
Enterococcus faecalis [18] = test: Antibacterial activity against vancomycin-resistant Enterococcus faecalis ATCC 51575 assessed as bacterial growth inhibition incubated for 18 to 20 hrs by CLSI based broth microdilution assay; format: functional; settings: time 18-20 hrs; procedure, shortened: as §1
Staphylococcus aureus [19] = test: Antibacterial activity against methicillin-resistant Staphylococcus aureus ATCC 33592 assessed as bacterial growth inhibition incubated for 18 to 20 hrs by CLSI based broth microdilution assay; format: functional; settings: time 18-20 hrs; procedure, shortened: as §1
Staphylococcus aureus [20] = test: Antibacterial activity against methicillin-resistant Staphylococcus aureus USA300 assessed as bacterial growth inhibition incubated for 18 to 20 hrs by CLSI based broth microdilution assay; format: functional; settings: time 18-20 hrs; procedure, shortened: as §1
Staphylococcus aureus [21] = test: Antibacterial activity against methicillin-resistant Staphylococcus aureus USA300 assessed as fold increase in MIC incubated for 30 days by resistance development based broth microdilution assay; format: functional; settings: time 30 day; procedure, shortened: as §3

Row | Compound | Activity (Staphylococcus aureus [1]) | MIC (Listeria monocytogenes) [µg/mL] | MIC (Staphylococcus aureus [13]) [µg/mL] | MIC (Enterococcus faecalis [16]) [µg/mL] | MIC (Enterococcus faecium [17]) [µg/mL] | MIC (Enterococcus faecalis [18]) [µg/mL] | other results
1 | CC(C)Oc1ccc2c(c1)[C@H]1[C@@H]3CC[C@@H](C3)[C@H]1[C@H](c1c[nH]nc1C(F)(F)F)N2 | Active |  |  |  |  |  | 
2 | Cc1onc(-c2ccccc2)c1C(=O)N[C@@H]1C(=O)N2[C@@H]1SC(C)(C)[C@@H]2C(=O)O [OXACILLIN] |  |  |  |  |  |  | MIC (Staphylococcus aureus [2]): 256 µg/mL (≈ 638 µM); MIC (Staphylococcus aureus [3]): 512 µg/mL (≈ 1280 µM); MIC (Staphylococcus aureus [4]): 512 µg/mL (≈ 1280 µM); MIC (Staphylococcus aureus [5]): 256 µg/mL (≈ 638 µM)
3 | CC(=O)NC[C@H]1CN(c2ccc(N3CCOCC3)c(F)c2)C(=O)O1 [LINEZOLID] |  | 2 (≈ 5.93 µM) |  |  |  |  | MBC (Staphylococcus aureus [6]): 64 µg/mL (≈ 190 µM); MBC (Enterococcus faecium [7]): > 128 µg/mL; MBC (Staphylococcus aureus [8]): 64 µg/mL (≈ 190 µM); MBC (Enterococcus faecalis [9]): > 128 µg/mL; MBC (Staphylococcus aureus [10]): 64 µg/mL (≈ 190 µM); MBC (Enterococcus faecalis [11]): 64 µg/mL (≈ 190 µM)
4 | C/C(=C\C(=O)OCCCCCCCCC(=O)O)C[C@@H]1OC[C@H](C[C@@H]2O[C@H]2[C@@H](C)[C@H](C)O)[C@@H](O)[C@H]1O [MUPIROCIN] |  |  |  |  |  |  | fold change (FC) (Staphylococcus aureus [12]): >250
5 | FS(F)(F)(F)(F)c1ccc2c(c1)[C@H]1[C@@H]3CC[C@@H](C3)[C@H]1[C@H](c1c[nH]cn1)N2 | Active |  | 8 (≈ 20.4 µM) |  |  |  | 
6 | FS(F)(F)(F)(F)c1ccc2c(c1)[C@H]1[C@@H]3CC[C@@H](C3)[C@H]1[C@H](c1cn[nH]c1)N2 | Active |  | 16 (≈ 40.9 µM) |  |  |  | 
7 | Oc1c(Cl)cc(Cl)cc1Sc1cc(Cl)cc(Cl)c1O |  |  |  |  |  |  | Activity (Cell membrane [14]): Active; Activity (Cell membrane [15]): Active
8 | CN[C@H](CC(C)C)C(=O)N[C@H]1C(=O)N[C@@H](CC(N)=O)C(=O)N[C@H]2C(=O)N[C@H]3C(=O)N[C@H](C(=O)N[C@H](C(=O)O)c4cc(O)cc(O)c4-c4cc3ccc4O)[C@H](O)c3ccc(c(Cl)c3)Oc3cc2cc(c3O[C@@H]2O[C@H](CO)[C@@H](O)[C@H](O)[C@H]2O[C@H]2C[C@](C)(N)[C@H](O)[C@H](C)O2)Oc2ccc(cc2Cl)[C@H]1O [VANCOMYCIN] |  | 1 (≈ 0.69 µM) |  | 2 (≈ 1.38 µM) | > 128 | > 128 | MBC (Staphylococcus aureus [6]): 2 µg/mL (≈ 1.38 µM); MBC (Enterococcus faecium [7]): > 128 µg/mL; MBC (Staphylococcus aureus [8]): 2 µg/mL (≈ 1.38 µM); MBC (Enterococcus faecalis [9]): > 128 µg/mL; MBC (Staphylococcus aureus [10]): 2 µg/mL (≈ 1.38 µM); MBC (Enterococcus faecalis [11]): 2 µg/mL (≈ 1.38 µM)
9 | FC(F)(F)c1n[nH]cc1-c1nc2ccc(S(F)(F)(F)(F)F)cc2c2c1[C@H]1CC[C@@H]2C1 | Active | 8 (≈ 17.6 µM) | 4 (≈ 8.78 µM) | 8 (≈ 17.6 µM) | 8 (≈ 17.6 µM) | 8 (≈ 17.6 µM) | MIC (Staphylococcus aureus [19]): 8 µg/mL (≈ 17.6 µM); MIC (Staphylococcus aureus [20]): 8 µg/mL (≈ 17.6 µM)
10 | FC(F)(F)c1n[nH]cc1[C@@H]1Nc2ccccc2[C@H]2[C@@H]3CC[C@@H](C3)[C@H]21 | Active |  |  |  |  |  | 
11 | FC(F)(F)Oc1ccc2c(c1)[C@H]1[C@@H]3CC[C@@H](C3)[C@H]1[C@H](c1c[nH]nc1C(F)(F)F)N2 | Active | 4 (≈ 9.58 µM) | 4 (≈ 9.58 µM) | 8 (≈ 19.2 µM) | 4 (≈ 9.58 µM) | 8 (≈ 19.2 µM) | MIC (Staphylococcus aureus [19]): 4 µg/mL (≈ 9.58 µM); MIC (Staphylococcus aureus [20]): 8 µg/mL (≈ 19.2 µM)
12 | O=C(O)c1ccc([C@@H]2Nc3ccc(S(F)(F)(F)(F)F)cc3[C@H]3[C@@H]4CC[C@@H](C4)[C@H]32)cc1 | Active | 4 (≈ 8.98 µM) | 4 (≈ 8.98 µM) | 4 (≈ 8.98 µM) | 4 (≈ 8.98 µM) | 4 (≈ 8.98 µM) | MIC (Staphylococcus aureus [19]): 4 µg/mL (≈ 8.98 µM); MIC (Staphylococcus aureus [20]): 16 µg/mL (≈ 35.9 µM)
13 | O=C(O)c1cn(C2CC2)c2cc(N3CCNCC3)c(F)cc2c1=O [CIPROFLOXACIN] |  |  |  |  |  |  | fold change (FC) (Staphylococcus aureus [12]): 64; fold change (FC) (Staphylococcus aureus [21]): 16
14 | FC(F)Oc1ccc2c(c1)[C@H]1[C@@H]3CC[C@@H](C3)[C@H]1[C@H](c1c[nH]nc1C(F)(F)F)N2 | Active |  |  |  |  |  | 
15 | FC(F)(F)Sc1ccc2c(c1)[C@H]1[C@@H]3CC[C@@H](C3)[C@H]1[C@H](c1c[nH]nc1C(F)(F)F)N2 | Active | 4 (≈ 9.23 µM) | 4 (≈ 9.23 µM) | 8 (≈ 18.5 µM) | 4 (≈ 9.23 µM) | 8 (≈ 18.5 µM) | MIC (Staphylococcus aureus [19]): 2 µg/mL (≈ 4.61 µM); MIC (Staphylococcus aureus [20]): 4 µg/mL (≈ 9.23 µM)
16 | FC(F)(F)c1ccc2c(c1)N[C@@H](c1c[nH]nc1C(F)(F)F)[C@@H]1[C@H]3CC[C@H](C3)[C@H]21 | Active | 8 (≈ 19.9 µM) | 4 (≈ 9.97 µM) | 8 (≈ 19.9 µM) | 8 (≈ 19.9 µM) | 8 (≈ 19.9 µM) | MIC (Staphylococcus aureus [19]): 8 µg/mL (≈ 19.9 µM); MIC (Staphylococcus aureus [20]): 8 µg/mL (≈ 19.9 µM)
17 | Fc1ccc2c(c1)[C@H]1[C@@H]3CC[C@@H](C3)[C@H]1[C@H](c1c[nH]nc1C(F)(F)F)N2 | Active |  |  |  |  |  | 
